In ChEMBL document CHEMBL4411279, “Synthesis of new chalcone-based homoserine lactones and their antiproliferative activity evaluation” (Eur J Med Chem, 2019):
The source made the active and inactive calls. The calls are words filed in the database; no cut-off is given here.

Key:
MCF7 = experiment: Antiproliferative activity against human MCF7 cells after 72 hrs by MTT assay; type: functional, cell-based; settings: MCF7, 72 h
Outline: (§1)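 Cells seeded 3,000/well, after 24 h medium replaced with compound at 64, 32, 16, 8, 4, 2, 1, 0.5 µM; 72 h exposure, MTT read-out at 570 nm; IC50 given as mean ± SD.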

DU-145 [1] = experiment: Induction of apoptosis in human DU145 cells assessed as chromatin shrinkage at 5 uM after 24 hrs in presence of TRAIL by Hoechst 33258 staining-based fluorescence microscopic analysis; type: functional, cell-based
Outline: (§2)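 DU145 seeded 1×10^5/well, adhered overnight, treated 24 h with compound alone or combined with TRAIL; stained with Hoechst 33258 for 30 min in the dark; nuclear morphology examined by fluorescence microscopy.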

DU-145 [2] = experiment: Growth inhibition of human DU145 cells at 2.5 uM after 24 to 48 hrs by MTT assay; type: functional, cell-based
Outline: (§3)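 DU145 growth inhibition measured by MTT; time course at 24, 48 and 72 h; combination arm used recombinant TRAIL at 100 ng/mL together with compound (2.5 or 5.0 µM); mean ± SD, experiment repeated three times, Student's t test.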

DU-145 [3] = experiment: Inhibition of colony formation in human DU145 cells after 21 days by crystal violet staining-based assay; type: functional, cell-based
Outline: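 DU145 seeded 4000/well, grown 4 days, then medium with compound at various concentrations for 21 days; PBS washed, fixed in 4% paraformaldehyde, stained with 0.1% crystal violet; colonies (>10 cells) counted; inhibition = (1 − treated/control colonies) × 100%.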

DU-145 [4] = experiment: Induction of apoptosis in human DU145 cells assessed as increase in caspase-3/7 activity at 5 uM after 24 hrs in presence of TRAIL by Caspase-Glo 3/7 assay relative to control; type: functional
Outline: (§4)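 DU145 treated 24 h with compound alone or with TRAIL (100 ng/mL); caspase-3/7 activity measured by Caspase-Glo 3/7 luminescent protocol relative to untreated control; three independent experiments, mean ± SD, Student's t test.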

DU-145 [5] = experiment: Induction of apoptosis in human DU145 cells assessed as early apoptotic cells at 5 uM after 24 hrs by Annexin V-FITC/propidium iodide staining-based high content screening assay (reference value: 0.3%); type: functional
Outline: (§5)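 DU145 seeded 3×10^5/well, grown 24 h, treated 24 h with compound alone or plus TRAIL; harvested, stained with Annexin V-FITC/PI per kit protocol, quantified by high content screening; mean ± SD of three experiments.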

PC-3 = experiment: Antiproliferative activity against human PC3 cells after 72 hrs by MTT assay; type: functional, cell-based; settings: PC-3, 72 h; outline: as §1
DU-145 [6] = experiment: Induction of apoptosis in human DU145 cells assessed as early apoptotic cells at 5 uM after 24 hrs in presence of TRAIL by Annexin V-FITC/propidium iodide staining-based high content screening assay (reference value: 0.3%); type: functional; outline: as §5
DU-145 [7] = experiment: Induction of apoptosis in human DU145 cells assessed as necrotic cells at 5 uM after 24 hrs in presence of TRAIL by Annexin V-FITC/propidium iodide staining-based high content screening assay (reference value: 1.6%); type: functional; outline: as §5
DU-145 [8] = experiment: Induction of apoptosis in human DU145 cells assessed as late apoptotic cells at 5 uM after 24 hrs in presence of TRAIL by Annexin V-FITC/propidium iodide staining-based high content screening assay (reference value: 0.2%); type: functional; outline: as §5
MGC-803 = experiment: Antiproliferative activity against human MGC803 cells after 72 hrs by MTT assay; type: functional, cell-based; settings: MGC-803, 72 h; outline: as §1
DU-145 [9] = experiment: Induction of apoptosis in human DU145 cells assessed as late apoptotic cells at 5 uM after 24 hrs by Annexin V-FITC/propidium iodide staining-based high content screening assay (reference value: 0.2%); type: functional; outline: as §5
DU-145 [10] = experiment: Induction of apoptosis in human DU145 cells assessed as viable cells at 5 uM after 24 hrs in presence of TRAIL by Annexin V-FITC/propidium iodide staining-based high content screening assay (reference value: 97.9%); type: functional; settings: DU-145, 24 h, read-out: Activity; outline: as §5
DU-145 [11] = experiment: Induction of apoptosis in human DU145 cells assessed as formation of apoptotic bodies at 5 uM after 24 hrs by Hoechst 33258 staining-based fluorescence microscopic analysis; type: functional, cell-based; outline: as §2
DU-145 [12] = experiment: Antiproliferative activity against human DU145 cells after 72 hrs by MTT assay; type: functional, cell-based; settings: DU-145, 72 h; outline: as §1
DU-145 [13] = experiment: Induction of apoptosis in human DU145 cells assessed as formation of apoptotic bodies at 5 uM after 24 hrs in presence of TRAIL by Hoechst 33258 staining-based fluorescence microscopic analysis; type: functional, cell-based; outline: as §2
DU-145 [14] = experiment: Induction of apoptosis in human DU145 cells assessed as viable cells at 5 uM after 24 hrs by Annexin V-FITC/propidium iodide staining-based high content screening assay (reference value: 97.9%); type: functional; settings: DU-145, 24 h, read-out: Activity; outline: as §5
DU-145 [15] = experiment: Induction of apoptosis in human DU145 cells assessed as necrotic cells at 5 uM after 24 hrs by Annexin V-FITC/propidium iodide staining-based high content screening assay (reference value: 1.6%); type: functional; outline: as §5
DU-145 [16] = experiment: Induction of apoptosis in human DU145 cells assessed as chromatin shrinkage at 5 uM after 24 hrs by Hoechst 33258 staining-based fluorescence microscopic analysis; type: functional, cell-based; outline: as §2
DU-145 [17] = experiment: Growth inhibition of human DU145 cells at 2.5 uM by MTT assay; type: functional, cell-based; settings: TDE = time-dependent effect; outline: as §3
DU-145 [18] = experiment: Induction of apoptosis in human DU145 cells assessed as increase in caspase-3/7 activity at 2.5 to 10 uM after 24 hrs by Caspase-Glo 3/7 assay; type: functional, cell-based; outline: as §4
DU-145 [19] = experiment: Growth inhibition of human DU145 cells at 2.5 uM after 72 hrs in presence of TRAIL by MTT assay relative to control; type: functional; settings: DU-145, 72 h, read-out: GI; outline: as §3
DU-145 [20] = experiment: Induction of apoptosis in human DU145 cells assessed as cell rounding at 5 uM after 24 hrs by Hoechst 33258 staining-based fluorescence microscopic analysis; type: functional; outline: as §2
DU-145 [21] = experiment: Induction of apoptosis in human DU145 cells assessed as cell rounding at 5 uM after 24 hrs in presence of TRAIL by Hoechst 33258 staining-based fluorescence microscopic analysis; type: functional; outline: as §2

O=C(COc1ccc(C(=O)/C=C/c2ccccc2Cl)cc1)N[C@H]1CCOC1=O
IC50 (MCF7): 17.4 µM | Activity (DU-145 [1]): Active | Activity (DU-145 [2]): Active | inhibition (DU-145 [3]): Dose-dependent effect | fold change (FC) (DU-145 [4]): 3 | Activity (DU-145 [5]): 6.4% | IC50 (PC-3): 4.61 µM | Activity (DU-145 [6]): 13.4% | Activity (DU-145 [7]): 0.1% | Activity (DU-145 [8]): 1.7% | IC50 (MGC-803): 27.1 µM | Activity (DU-145 [9]): 1.7% | viability at 5 µM (DU-145 [10]): 84.8% | Activity (DU-145 [11]): Active | IC50 (DU-145 [12]): 3.24 µM | Activity (DU-145 [13]): Active | viability at 5 µM (DU-145 [14]): 90.1% | Activity (DU-145 [15]): 1.7% | Activity (DU-145 [16]): Active | growth inhibition (GI) (DU-145 [17]): Tde | Activity (DU-145 [18]): Active | inhibition of growth at 2.5 µM (DU-145 [19]): 50% | Activity (DU-145 [20]): Active | Activity (DU-145 [21]): Active
